We go through five molecules from ChEMBL document CHEMBL1126270, “Synthesis of 3-[(2,3-dihydro-1,1,3-trioxo-1,2-benzisothiazol-2-yl)alkyl] 1,4-dihydropyridine-3,5-dicarboxylate derivatives as calcium channel modulators” (J Med Chem, 1992).

The species entered for data set [1] is Oryctolagus cuniculus. Nature of the data set: Recovery of the initial contraction of rabbit aortic strips, blocked at 10e-7 M concentration. The following applies: Aorta.
Data set [2] has as its target T1, Voltage-dependent L-type calcium channel subunit alpha-1C (Oryctolagus cuniculus, UniProt P15381). Kind of data set: Blockade of calcium-evoked contractions in depolarized aortic strips. It is filed as functional, tissue-based, Aorta.
Data set [3] has as its target T1, Voltage-dependent L-type calcium channel subunit alpha-1C. The following applies: rabbit, Aorta.
For data set [4], the species on record is Oryctolagus cuniculus. Kind of data set: Relative potency was evaluated. (relative potency = IC50 of compound / IC50 of nifedipine). It is filed as functional.
The species entered for data set [5] is Oryctolagus cuniculus. Kind of data set: Compound was evaluated for contraction on Electrically driven Rabbit left atria. at 10e-7 M. In kind it is functional.
For data set [6], the species on record is Oryctolagus cuniculus. Kind of data set: Compound was evaluated for contraction on Electrically driven Rabbit left atria. at 10e-8 M. It is filed as functional.
The test system of data set [7] is Rattus norvegicus. Kind of data set: Effect (iv, 100 ug/kg) on systolic blood pressure in anesthetized normotensive rat. It is filed as functional, Artery. A digest of the protocol: (§1)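 Male Wistar rats, 290 ± 30 g, pentobarbitone anesthesia (70 mg/kg ip), tracheal cannulation. Carotid arterial pressure recorded, dosing via femoral vein. Bolus iv of 0.1 mg/kg in PEG-400 (0.1 mL/kg); effects recorded continuously for 15 min; peak rise in mmHg above basal.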

Data set [8] deals with Rattus norvegicus. Kind of data set: Effect (iv, 100 ug/kg) on diastolic blood pressure in anesthetized normotensive rat. It is filed as functional, Artery. A digest of the protocol: as §1
Data set [9] is filed under the species Oryctolagus cuniculus. Nature of the data set: Compound was evaluated for contraction on Electrically driven Rabbit left atria. at 10e-6 M. It is filed as functional.
The species named for data set [10] is Oryctolagus cuniculus. Kind of data set: Maximum contractile force in rabbit aorta strips. It is filed as functional. A digest of the protocol: (§2)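 Rabbit aortic strips, after equilibration in Ca2+-free Krebs, switched to buffer with 10 mM K+. Repeated 1.5 mM Ca2+ pulses until reproducible. Increasing compound concentrations each given 10 min before a further 1.5 mM Ca2+ pulse. Maximum contractile force (mg) taken as vasoconstrictor effect; data as mean ± SEM at 10^-6 M.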

The species entered for data set [11] is Rattus norvegicus. Kind of data set: Compound evaluated for reducing diastolic blood pressure normotensive rats. In kind it is functional, Artery.
Data set [12] is filed under the species Rattus norvegicus. Kind of data set: Reducing systolic blood pressure in spontaneously hypertensive rats. Particulars: Artery. It is filed as functional. The method in brief: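 Conscious SHR trained 2 weeks, warmed at 31 ± 1 °C for 2 h; tail plethysmography SBP, mean of five readings; only rats above 170 mmHg used. After 24 h fasting, 20 mg/kg by gavage in 20% PEG-400/0.5% methylcellulose (10 mL/kg); SBP change read 1 h post-dose, n = 12.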

The subject of data set [13] is Rattus norvegicus. Nature of the data set: Systolic blood pressure after administration of a single oral dose (20 mg/kg). In kind it is functional. A digest of the protocol: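 Conscious SHR trained for 2 weeks; systolic pressure by tail plethysmography after 2 h at 31 ± 1 °C, each reading the mean of five determinations. Only rats with basal >170 mmHg were used. After 24 h fasting, dosed by gavage in 20% PEG-400 in 0.5% aqueous methylcellulose (10 mL/kg). % change from basal at 1 h; mean ± SE, n = 12.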

The species named for data set [14] is Rattus norvegicus. Kind of data set: Duration of action in spontaneously hypertensive rats. In kind it is functional. The method in brief: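 Anesthetized (pentobarbitone 70 mg/kg ip) Okamoto SHR, 290 ± 30 g; carotid pressure, femoral vein dosing. Cumulative increasing iv bolus doses of 1, 3, 6, 10, 20, 30 µg/kg in PEG-400 (0.1 mL/kg), each recorded 15 min; ED25 for lowering SBP and DBP and duration of hypotensive action estimated.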

The species entered for data set [15] is Rattus norvegicus. Nature of the data set: Compound evaluated for reducing diastolic blood pressure spontaneously hypertensive rats. In kind it is functional. Particulars: Artery. A digest of the protocol:
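Male SHR (Okamoto strain, 290 ± 30 g) under sodium pentobarbitone anaesthesia (70 mg/kg ip) with tracheal cannulation. Arterial pressure recorded from the left carotid artery. Bolus iv via right femoral vein in PEG-400 (0.1 mL/kg), cumulative doses of 1, 3, 6, 10, 20 and 30 μg/kg, each followed for 15 min. ED25 for lowering diastolic pressure estimated.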

Data set [16] is filed under the species Oryctolagus cuniculus. Kind of data set: Inhibition of electrically stimulated rabbit left atria contraction. It is filed as functional. The method in brief:
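Rabbit left atria electrically driven (1 Hz, 10 ms, twice threshold voltage), equilibrated 1–1.5 h. Compounds added cumulatively (10^-10–10^-6 M), diluted from DMSO stocks into Krebs–Henseleit, final DMSO <0.1%. Isometric force recorded; IC50 from contractile force relative to initial control values, with 95% confidence limits.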

The species entered for data set [17] is Oryctolagus cuniculus. Kind of data set: Compound was tested in vitro for its effect on maximum contractile force in rabbit aorta strips. In kind it is functional. A digest of the protocol: as §2
The species entered for data set [18] is Oryctolagus cuniculus. Nature of the data set: Blockade of calcium-evoked contractions evaluated in depolarized rabbit aortic strips. It is filed as functional. Particulars: Aorta. The method in brief: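 Male New Zealand rabbit thoracic aorta, helicoidal strips, 2.5 g preload, Krebs–bicarbonate, 37 °C, 95% O2/5% CO2, pH 7.4. After 1 h equilibration, depolarized with 35 mM K+; 1.5 mM Ca2+ added 10 min later, repeated until reproducible. Compound at increasing concentrations from 20 min before and during Ca2+ addition; responses normalized to initial tension; IC50 by Finney method.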

Data set [19] is filed under the species Rattus norvegicus. Kind of data set: Compound evaluated for reducing diastolic blood pressure in normotensive rats. It is filed as functional, Artery.

T1 sequence (P15381 whole entry): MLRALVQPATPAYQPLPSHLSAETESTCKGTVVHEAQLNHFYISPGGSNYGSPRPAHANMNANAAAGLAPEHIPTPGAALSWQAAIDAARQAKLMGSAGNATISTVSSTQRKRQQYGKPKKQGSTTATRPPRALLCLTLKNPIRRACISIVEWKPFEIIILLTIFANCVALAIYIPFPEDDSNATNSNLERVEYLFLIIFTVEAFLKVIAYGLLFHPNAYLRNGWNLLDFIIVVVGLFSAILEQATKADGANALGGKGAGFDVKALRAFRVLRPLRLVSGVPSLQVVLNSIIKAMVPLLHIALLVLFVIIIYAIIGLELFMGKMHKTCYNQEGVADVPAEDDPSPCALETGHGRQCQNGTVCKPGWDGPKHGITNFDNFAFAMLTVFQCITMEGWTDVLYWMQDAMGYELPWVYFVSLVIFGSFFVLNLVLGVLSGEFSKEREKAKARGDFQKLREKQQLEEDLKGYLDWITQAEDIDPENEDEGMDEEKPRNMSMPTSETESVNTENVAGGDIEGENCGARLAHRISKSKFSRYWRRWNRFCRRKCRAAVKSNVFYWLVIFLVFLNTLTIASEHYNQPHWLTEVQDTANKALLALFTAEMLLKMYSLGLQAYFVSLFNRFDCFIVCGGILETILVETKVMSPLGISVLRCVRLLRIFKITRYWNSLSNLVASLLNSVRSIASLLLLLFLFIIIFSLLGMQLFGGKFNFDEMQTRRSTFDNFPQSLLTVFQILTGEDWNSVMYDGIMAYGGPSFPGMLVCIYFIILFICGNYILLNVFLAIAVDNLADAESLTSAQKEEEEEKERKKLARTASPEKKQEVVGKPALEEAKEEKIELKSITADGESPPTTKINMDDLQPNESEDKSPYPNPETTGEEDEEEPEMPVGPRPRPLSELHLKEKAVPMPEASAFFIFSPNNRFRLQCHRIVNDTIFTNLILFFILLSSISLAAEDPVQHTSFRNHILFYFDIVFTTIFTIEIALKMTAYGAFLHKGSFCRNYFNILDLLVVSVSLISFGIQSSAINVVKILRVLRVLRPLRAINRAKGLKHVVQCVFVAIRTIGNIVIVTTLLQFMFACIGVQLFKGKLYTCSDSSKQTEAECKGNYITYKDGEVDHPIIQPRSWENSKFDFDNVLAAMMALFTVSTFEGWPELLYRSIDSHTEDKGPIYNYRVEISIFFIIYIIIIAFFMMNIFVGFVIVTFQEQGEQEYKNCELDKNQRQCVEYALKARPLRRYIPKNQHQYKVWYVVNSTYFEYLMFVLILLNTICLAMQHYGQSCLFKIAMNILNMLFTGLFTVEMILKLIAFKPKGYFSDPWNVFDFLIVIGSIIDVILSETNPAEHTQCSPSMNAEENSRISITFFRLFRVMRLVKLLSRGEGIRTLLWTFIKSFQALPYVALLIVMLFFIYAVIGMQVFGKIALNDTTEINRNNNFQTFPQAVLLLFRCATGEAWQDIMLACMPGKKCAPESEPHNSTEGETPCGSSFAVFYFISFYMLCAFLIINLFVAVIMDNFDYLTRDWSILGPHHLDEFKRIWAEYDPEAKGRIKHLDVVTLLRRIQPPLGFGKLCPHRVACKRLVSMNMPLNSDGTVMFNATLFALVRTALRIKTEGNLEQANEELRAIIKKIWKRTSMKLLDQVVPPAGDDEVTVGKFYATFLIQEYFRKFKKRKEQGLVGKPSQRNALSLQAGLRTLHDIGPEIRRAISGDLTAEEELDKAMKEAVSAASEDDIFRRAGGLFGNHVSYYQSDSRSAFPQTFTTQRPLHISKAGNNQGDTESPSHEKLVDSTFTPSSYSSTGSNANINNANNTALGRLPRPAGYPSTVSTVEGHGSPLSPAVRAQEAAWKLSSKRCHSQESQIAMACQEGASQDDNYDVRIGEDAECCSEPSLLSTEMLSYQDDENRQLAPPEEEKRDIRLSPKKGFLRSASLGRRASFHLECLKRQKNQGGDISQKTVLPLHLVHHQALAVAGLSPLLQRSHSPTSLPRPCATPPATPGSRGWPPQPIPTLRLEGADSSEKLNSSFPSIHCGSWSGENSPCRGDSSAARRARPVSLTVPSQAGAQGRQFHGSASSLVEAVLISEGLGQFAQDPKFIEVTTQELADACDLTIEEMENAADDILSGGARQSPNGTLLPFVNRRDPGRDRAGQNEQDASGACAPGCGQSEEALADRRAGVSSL

In the case of `CC1=NC(C)=C(C(=O)OCN2C(=O)c3ccccc3S2(=O)=O)C(c2cccc([N+](=O)[O-])c2)/C1=C(\O)OCC1CCCO1` (stereo unspecified), in the data set filed under Oryctolagus cuniculus [1], the Recovery was 27.2%. Further, the IC50 in data set [2] came to 25.1 nM. In addition, in [3], the T1/2 is on record as 9.6 min. In the data set listed under Oryctolagus cuniculus [4], this molecule registered a Relative potency of 0.1.
Take `COC(=O)C1=C(C)NC(C)=C([N+](=O)[O-])C1c1ccccc1C(F)(F)F` (stereo unspecified): the results for the Contraction in the data set listed under Oryctolagus cuniculus [5], in the data set filed under Oryctolagus cuniculus [6] and in the data set filed under Oryctolagus cuniculus [9] were 232.2%, 97.8% and 471.4%, respectively. The molecule further returned an SBP in the data set on Rattus norvegicus [7] of 100. In the data set with Rattus norvegicus [8], this molecule showed a DBP of 53.3. Besides, the Max contractile force in the data set filed under Oryctolagus cuniculus [10] was determined as 2570 mg. Also, the DBP change in the data set listed under Rattus norvegicus [11] worked out at 53.3%.
Regarding `COC(=O)C1=C(C)NC(C)=C(C(=O)OC)C1c1ccccc1[N+](=O)[O-]` [NIFEDIPINE], the ED25 in the data set filed under Rattus norvegicus [12] is 0.033 mg/kg; in the data set listed under Rattus norvegicus [15], 0.031 mg/kg. Besides, the Recovery in the data set filed under Oryctolagus cuniculus [1] was found to be 71.6%. This molecule yielded an SBP change in the data set on Rattus norvegicus [13] of 35%. Also, in the data set filed under Rattus norvegicus [14], the Duration stood at 3 min. In the data set listed under Oryctolagus cuniculus [16], this molecule came in with an IC50 of 113 nM.
Consider `CC1=NC(C)=C(C(=O)OCN2C(=O)c3ccccc3S2(=O)=O)C(c2ccccc2[N+](=O)[O-])/C1=C(\O)OCC1CCCO1` (stereo unspecified), for which the Recovery in the data set filed under Oryctolagus cuniculus [1] worked out at 44.5%. Also, the figures for the IC50 (in data set [2]; in the data set filed under Oryctolagus cuniculus [16]) were 38 nM and 286 nM, respectively. For the same molecule, in data set [3], the T1/2 amounted to 8.7 min. This molecule also showed a Relative potency in the data set listed under Oryctolagus cuniculus [4] of 0.1.
`CC1=NC(C)=C(C(=O)OCCN2C(=O)c3ccccc3S2(=O)=O)C(c2cccc([N+](=O)[O-])c2)/C1=C(\O)OCC1CCCCO1` (stereo unspecified): the Contraction in the data set filed under Oryctolagus cuniculus [5] is listed as 129.6%; in the data set listed under Oryctolagus cuniculus [6], 114%; in the data set filed under Oryctolagus cuniculus [9], 141.2%. The Max contractile activity in the data set listed under Oryctolagus cuniculus [17] is 1940 mg. In the data set with Rattus norvegicus [7], this molecule showed an SBP of 58.1. Moreover, the DBP in the data set on Rattus norvegicus [8] came to 40. The IC50 in the data set listed under Oryctolagus cuniculus [18] is > 1000 nM. The same molecule displayed a Max contractile force in the data set filed under Oryctolagus cuniculus [10] of 1940 mg. Also, the DBP change in the data set filed under Rattus norvegicus [19] was 40%.

A word on the IC50: it is the concentration that gives 50% inhibition.
